Reference: ChEMBL document CHEMBL2086268, “Synthesis, radiolabeling and initial in vivo evaluation of [(11)C]KSM-01 for imaging PPAR-α receptors” (Bioorg Med Chem Lett, 2012)

Legend:
Details in all cases: in vivo, 1 h; call rule not given here
Mus musculus = test: Drug uptake in MHC-PPARalpha overexpressing transgenic mouse at 170 uCi, iv after 60 mins by microPET imaging analysis relative to wild type control; assay type: ADME, organism-based
How it was run: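 Transgenic mice overexpressing PPAR-α in heart (ventricular PPAR-α protein about 15-fold above wild-type) and wild-type littermate controls. Dynamic microPET imaging over 0–60 min after intravenous injection of the carbon-11-labelled radiotracer. Radiochemical purity >98%. Cardiac accumulation was quantified as standard uptake values (SUV) and compared with wild-type animals.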

Liver [1] = test: Drug uptake in liver of MHC-PPARalpha overexpressing transgenic mouse at 170 uCi, iv after 60 mins by microPET imaging analysis; assay type: ADME, organism-based
How it was run: (§1)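 Dynamic microPET scan over 0–60 min after intravenous injection of the 11C-labelled tracer. Transgenic mice had cardiac-ventricle PPAR-α protein about 15-fold above wild-type littermates. Data were analysed as standard uptake values (SUV).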

Heart = test: Drug uptake in heart of MHC-PPARalpha overexpressing transgenic mouse at 170 uCi, iv after 60 mins by microPET imaging analysis; assay type: ADME, organism-based; how it was run: as §1
[2] = Drug uptake in cardiac tissue of MHC-PPARalpha overexpressing transgenic mouse at 170 uCi, iv after 60 mins by post-PET gamma counting analysis; assay type: ADME, organism-based, Heart
How it was run: (§2)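 Biodistribution done after PET: tissues were collected after the 0–60 min dynamic scan following intravenous injection of the 11C-labelled tracer. Transgenic mice with about 15-fold ventricular PPAR-α overexpression were used alongside wild-type littermate controls. Uptake was expressed as %ID/g.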

[3] = Drug uptake in wild type mouse cardiac tissue at 170 uCi, iv after 60 mins by post-PET gamma counting analysis; assay type: ADME, organism-based, Heart; how it was run: as §2
Blood [4] = test: Drug uptake in blood of MHC-PPARalpha overexpressing transgenic mouse at 170 uCi, iv after 60 mins by post-PET gamma counting analysis; assay type: ADME, organism-based; how it was run: as §2
Blood [5] = test: Drug uptake in wild type mouse blood at 170 uCi, iv after 60 mins by post-PET gamma counting analysis; assay type: ADME, organism-based; how it was run: as §2
Lung [6] = test: Drug uptake in lungs of MHC-PPARalpha overexpressing transgenic mouse at 170 uCi, iv after 60 mins by post-PET gamma counting analysis; assay type: ADME, organism-based; how it was run: as §2
Lung [7] = test: Drug uptake in wild type mouse lungs at 170 uCi, iv after 60 mins by post-PET gamma counting analysis; assay type: ADME, organism-based; how it was run: as §2
Liver [8] = test: Drug uptake in liver of MHC-PPARalpha overexpressing transgenic mouse at 170 uCi, iv after 60 mins by post-PET gamma counting analysis; assay type: ADME, organism-based; how it was run: as §2
Liver [9] = test: Drug uptake in wild type mouse liver at 170 uCi, iv after 60 mins by post-PET gamma counting analysis; assay type: ADME, organism-based; how it was run: as §2
Spleen [10] = test: Drug uptake in spleen of MHC-PPARalpha overexpressing transgenic mouse at 170 uCi, iv after 60 mins by post-PET gamma counting analysis; assay type: ADME, organism-based; how it was run: as §2
Spleen [11] = test: Drug uptake in wild type mouse spleen at 170 uCi, iv after 60 mins by post-PET gamma counting analysis; assay type: ADME, organism-based; how it was run: as §2
Kidney [12] = test: Drug uptake in kidney of MHC-PPARalpha overexpressing transgenic mouse at 170 uCi, iv after 60 mins by post-PET gamma counting analysis; assay type: ADME, organism-based; how it was run: as §2
Kidney [13] = test: Drug uptake in wild type mouse kidney at 170 uCi, iv after 60 mins by post-PET gamma counting analysis; assay type: ADME, organism-based; how it was run: as §2
Muscle tissue [14] = test: Drug uptake in muscle of MHC-PPARalpha overexpressing transgenic mouse at 170 uCi, iv after 60 mins by post-PET gamma counting analysis; assay type: ADME, organism-based; how it was run: as §2
Muscle tissue [15] = test: Drug uptake in wild type mouse muscle at 170 uCi, iv after 60 mins by post-PET gamma counting analysis; assay type: ADME, organism-based; how it was run: as §2

SMILES: CC(C)(Sc1ccc(CCN(CCCCC2CCCCC2)C(=O)Nc2ccc(O[11CH3])cc2)cc1)C(=O)O
- fold change (FC) (Mus musculus): 2
- Drug uptake (Liver [1]): Active
- Drug uptake (Heart): Active
- Drug uptake [2]: 1.09 % ID/g
- Drug uptake [3]: 0.479 % ID/g
- Drug uptake (Blood [4]): 0.42 % ID/g
- Drug uptake (Blood [5]): 0.42 % ID/g
- Drug uptake (Lung [6]): 2.65 % ID/g
- Drug uptake (Lung [7]): 2.11 % ID/g
- Drug uptake (Liver [8]): 55.3 % ID/g
- Drug uptake (Liver [9]): 60.69 % ID/g
- Drug uptake (Spleen [10]): 1.33 % ID/g
- Drug uptake (Spleen [11]): 1.55 % ID/g
- Drug uptake (Kidney [12]): 2.58 % ID/g
- Drug uptake (Kidney [13]): 2.01 % ID/g
- Drug uptake (Muscle tissue [14]): 0.36 % ID/g
- Drug uptake (Muscle tissue [15]): 0.35 % ID/g
